Reference: ChEMBL document CHEMBL1121898, “Potential antiestrogens. Synthesis and evaluation of mammary tumor inhibiting activity of 1,2-dialkyl-1,2-bis(3'-hydroxyphenyl)ethanes” (1981)

Key:
[1] = species: Rattus norvegicus; assay: Percent change in body weight DMBA-induced hormone-dependent mammary carcinoma tumors in rats at 34 mg for 7 days; format: functional
[2] = species: Rattus norvegicus; assay: Percent change in body weight DMBA-induced hormone-dependent mammary carcinoma tumors in rats at 8.5 mg for 7 days; format: functional
[3] = species: Rattus norvegicus; assay: Progression of DMBA-induced hormone-dependent mammary carcinoma tumors in rats at 34 mg; format: functional
[4] = species: Rattus norvegicus; assay: Complete remission of DMBA-induced hormone-dependent mammary carcinoma tumors in ovariectomised rats; format: functional
Procedure, shortened: (§1)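 Female SD rats bearing DMBA-induced, hormone-dependent mammary adenocarcinoma, with at least one tumor >140 mm², were grouped in tens. Dosing was sc per kg body weight: a single dose daily Monday–Thursday and a double dose Friday. Ovariectomy served as the comparison arm. Complete remission was defined as a tumor no longer palpable. Body weight and tumor area changes were also recorded.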

[5] = molecular target: T1, Estrogen receptor (Mus musculus) (UniProt O08537+P19785); assay: Antiestrogenic activity in uterotrophic test in mice at 100 ug; format: functional
Procedure, shortened: (§2)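 Immature female NMRI mice, 20 days old (14.5 ± 1.2 g), randomly grouped 10 per group. Each received a daily sc injection for 3 days of 0.1 mL olive oil solution containing test compound, together with estrone to stimulate uterine growth. Uteri were removed 24 h after the last injection and weighed. Results are reported as % inhibition of the estrone-stimulated uterine weight gain, mean ± SD.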

[6] = molecular target: T1, Estrogen receptor (Mus musculus); assay: Antiestrogenic activity in uterotrophic test in mice at 3.3 ug; format: functional; procedure, shortened: as §2
[7] = species: Rattus norvegicus; assay: Percent change in DMBA-induced hormone-dependent mammary carcinoma tumor area at 17 mg after 28 days; format: functional
Procedure, shortened: (§3)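 DMBA-induced, hormone-dependent mammary adenocarcinoma in SD rats. Rats bearing at least one tumor >140 mm² were placed in groups of ten. Compound was given sc as a single dose (mg/kg) daily Monday–Thursday and a double dose on Friday. Tumors were counted at the start and as new tumors; responses were scored as complete remission (not palpable), partial remission (≥50% reduction), no change or progression. Tumor area and body weight were recorded as % change.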

[8] = test system: Estrogen receptor (Bos taurus); assay: Displacement of [3H]estradiol from calf estrogen receptor
[9] = species: Rattus norvegicus; assay: Initial tumor number of DMBA-induced hormone-dependent mammary carcinoma in rats at 34 mg; format: functional; procedure, shortened: as §3
[10] = species: Rattus norvegicus; assay: Percent change in DMBA-induced hormone-dependent mammary carcinoma tumor area at 8.5 mg after 28 days; format: functional; procedure, shortened: as §3
[11] = species: Rattus norvegicus; assay: Final number of DMBA-induced hormone-dependent mammary carcinoma tumors in rats at 34 mg; format: functional
Procedure, shortened: (§4)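 Sprague-Dawley rats carrying DMBA-induced, hormone-dependent mammary adenocarcinoma, at least one tumor >140 mm², were placed in groups of ten. Compounds were given sc, with doses in mg/kg: a single daily dose Monday to Thursday and a double dose on Friday. Ovariectomy served as a comparator group. New tumors arising during the test were counted.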

[12] = species: Rattus norvegicus; assay: Final number of DMBA-induced hormone-dependent mammary carcinoma tumors in rats at 8.5 mg; format: functional; procedure, shortened: as §4
[13] = molecular target: T1, Estrogen receptor (Mus musculus); assay: Estrogenic activity in uterotrophic test in mice at 900 ug; format: functional
Procedure, shortened: (§5)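 Immature (20-day-old) female NMRI mice, 14.5 ± 1.2 g, randomized into groups of 10. Given the test compound sc daily for 3 days in 0.1 mL olive oil. Uteri removed 24 h after the last injection; uterine weight taken as the read-out, means ± SD. Dose in μg.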

[14] = species: Rattus norvegicus; assay: Percent change in DMBA-induced hormone-dependent mammary carcinoma tumor area at 34 mg after 28 days; format: functional; procedure, shortened: as §3
[15] = species: Rattus norvegicus; assay: Number of DMBA-induced hormone-dependent mammary carcinoma tumors in ovariectomised rats; format: functional
Procedure, shortened: (§6)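 DMBA-induced, hormone-dependent mammary adenocarcinoma in SD rats, with ovariectomy as the treatment. Rats bearing at least one tumor >140 mm² were placed in groups of ten. Tumors were counted at the start and as new tumors. Responses were scored as complete remission, partial remission (≥50% size reduction), no change or progression, with % change in tumor area and body weight.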

[16] = species: Rattus norvegicus; assay: Partial remission of DMBA-induced hormone-dependent mammary carcinoma tumors in rats at 8.5 mg; format: functional; procedure, shortened: as §3
[17] = species: Rattus norvegicus; assay: Initial tumor number of DMBA-induced hormone-dependent mammary carcinoma in rats at 17 mg; format: functional; procedure, shortened: as §3
[18] = species: Rattus norvegicus; assay: Progression of DMBA-induced hormone-dependent mammary carcinoma tumors in rats at 8.5 mg; format: functional
[19] = molecular target: T1, Estrogen receptor (Mus musculus); assay: Estrogenic activity in uterotrophic test in mice at 300 ug; format: functional; procedure, shortened: as §5
[20] = species: Rattus norvegicus; assay: Percent change in body weight DMBA-induced hormone-dependent mammary carcinoma tumors in ovariectomised rats after 7 days; format: functional; procedure, shortened: as §6
[21] = species: Rattus norvegicus; assay: Progression of DMBA-induced hormone-dependent mammary carcinoma tumors in rats at 17 mg; format: functional
[22] = species: Rattus norvegicus; assay: Complete remission of DMBA-induced hormone-dependent mammary carcinoma tumors in rats at 8.5 mg; format: functional; procedure, shortened: as §1
[23] = molecular target: T1, Estrogen receptor (Mus musculus); assay: Inhibitory activity in mouse uterine weight test at 100 ug; format: functional
Procedure, shortened: (§7)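 Antiuterotrophic (Dorfman) assay in immature 20-day-old female NMRI mice, groups of 10. Uterine growth was stimulated with estrone (0.1 μg) and the test compound was given alongside it, sc daily for 3 days in 0.1 mL olive oil. Uteri were taken 24 h after the last dose. Uterine weight is reported as means ± SD and inhibition as % of the estrone-stimulated response.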

[24] = molecular target: T1, Estrogen receptor (Mus musculus); assay: Inhibitory activity in mouse uterine weight test at 3.3 ug; format: functional; procedure, shortened: as §7
[25] = species: Rattus norvegicus; assay: Complete remission of DMBA-induced hormone-dependent mammary carcinoma tumors in rats at 34 mg; format: functional; procedure, shortened: as §1
[26] = species: Rattus norvegicus; assay: Initial tumor number of DMBA-induced hormone-dependent mammary carcinoma in rats at 8.5 mg; format: functional; procedure, shortened: as §3
[27] = molecular target: T1, Estrogen receptor (Mus musculus); assay: Estrogenic activity in uterotrophic test in mice at 0 ug; format: functional
Procedure, shortened: (§8)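 Uterine growth stimulation in immature female NMRI mice, 20 days old (14.5 ± 1.2 g), 10 per group. Test compound in 0.1 mL olive oil was given sc daily for 3 days. Uteri were excised 24 h after the final injection and weighed. Effect is reported as mean ± SD.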

[28] = species: Rattus norvegicus; assay: Percent unchanged tumor size of DMBA-induced hormone-dependent mammary carcinoma tumors in rats at 8.5 mg; format: functional
[29] = species: Rattus norvegicus; assay: Complete remission of DMBA-induced hormone-dependent mammary carcinoma tumors in rats at 17 mg; format: functional; procedure, shortened: as §1
[30] = species: Rattus norvegicus; assay: Percent change in body weight DMBA-induced hormone-dependent mammary carcinoma tumors in rats at 17 mg for 7 days; format: functional
Procedure, shortened: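 DMBA-induced, hormone-dependent mammary adenocarcinoma in SD rats; animals carrying at least one tumor over 140 mm² put in groups of ten. Compound given sc, dose per kg body weight per day: single dose Monday to Thursday, double dose Friday. Body weight read out as % change, alongside tumor counts, remission categories and % change in tumor area.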

[31] = species: Rattus norvegicus; assay: Partial remission of DMBA-induced hormone-dependent mammary carcinoma tumors in rats at 17 mg; format: functional; procedure, shortened: as §3
[32] = molecular target: T1, Estrogen receptor (Mus musculus); assay: Estrogenic activity in uterotrophic test in mice at 2700 ug; format: functional; procedure, shortened: as §8
[33] = species: Rattus norvegicus; assay: Percent unchanged tumor size of DMBA-induced hormone-dependent mammary carcinoma tumors in rats at 17 mg; format: functional
[34] = molecular target: T1, Estrogen receptor (Mus musculus); assay: Antiestrogenic activity in uterotrophic test in mice at 0 ug; format: functional; procedure, shortened: as §2
[35] = molecular target: T1, Estrogen receptor (Mus musculus); assay: Antiestrogenic activity in uterotrophic test in mice at 1000 ug; format: functional; procedure, shortened: as §2
[36] = molecular target: T1, Estrogen receptor (Mus musculus); assay: Estrogenic activity in uterotrophic test in mice at 30 ug; format: functional; procedure, shortened: as §8
[37] = molecular target: T1, Estrogen receptor (Mus musculus); assay: Estrogenic activity in uterotrophic test in mice at 100 ug; format: functional; procedure, shortened: as §8
[38] = species: Rattus norvegicus; assay: Percent change in DMBA-induced hormone-dependent mammary carcinoma tumor area in ovariectomised rats after 28 days; format: functional; procedure, shortened: as §6
[39] = molecular target: T1, Estrogen receptor (Mus musculus); assay: Inhibitory activity in mouse uterine weight test at 0.1 ug; format: functional; procedure, shortened: as §7
[40] = species: Rattus norvegicus; assay: Percent unchanged tumor size of DMBA-induced hormone-dependent mammary carcinoma tumors in ovarectiemised rats; format: functional; procedure, shortened: as §6
[41] = species: Rattus norvegicus; assay: Partial remission of DMBA-induced hormone-dependent mammary carcinoma tumors in ovariectomised rats; format: functional; procedure, shortened: as §6
[42] = species: Rattus norvegicus; assay: Progression of DMBA-induced hormone-dependent mammary carcinoma tumors in ovariectomised rats; format: functional; procedure, shortened: as §6
[43] = species: Rattus norvegicus; assay: Partial remission of DMBA-induced hormone-dependent mammary carcinoma tumors in rats at 34 mg; format: functional; procedure, shortened: as §3
[44] = molecular target: T1, Estrogen receptor (Mus musculus); assay: Inhibitory activity in mouse uterine weight test at 1000 ug; format: functional; procedure, shortened: as §7
[45] = species: Rattus norvegicus; assay: Final number of DMBA-induced hormone-dependent mammary carcinoma tumors in rats at 17 mg; format: functional; procedure, shortened: as §4
[46] = species: Rattus norvegicus; assay: Percent unchanged tumor size of DMBA-induced hormone-dependent mammary carcinoma tumors in rats at 34 mg; format: functional

T1 sequence (O08537 whole entry, looked up): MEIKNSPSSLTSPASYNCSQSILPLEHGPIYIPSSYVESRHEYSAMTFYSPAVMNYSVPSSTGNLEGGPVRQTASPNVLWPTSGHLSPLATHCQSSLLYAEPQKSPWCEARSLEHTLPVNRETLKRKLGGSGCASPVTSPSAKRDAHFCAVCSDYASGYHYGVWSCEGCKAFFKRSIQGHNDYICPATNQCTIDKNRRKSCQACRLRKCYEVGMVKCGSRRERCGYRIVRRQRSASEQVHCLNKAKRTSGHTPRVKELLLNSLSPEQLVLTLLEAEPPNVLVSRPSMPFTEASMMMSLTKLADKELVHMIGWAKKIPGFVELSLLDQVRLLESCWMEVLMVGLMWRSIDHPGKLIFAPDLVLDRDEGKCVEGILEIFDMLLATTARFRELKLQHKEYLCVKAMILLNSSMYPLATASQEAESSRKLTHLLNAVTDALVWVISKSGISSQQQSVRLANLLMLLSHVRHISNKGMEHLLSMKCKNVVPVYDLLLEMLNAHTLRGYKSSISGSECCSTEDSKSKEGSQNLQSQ
T1 sequence (P19785 whole entry, looked up): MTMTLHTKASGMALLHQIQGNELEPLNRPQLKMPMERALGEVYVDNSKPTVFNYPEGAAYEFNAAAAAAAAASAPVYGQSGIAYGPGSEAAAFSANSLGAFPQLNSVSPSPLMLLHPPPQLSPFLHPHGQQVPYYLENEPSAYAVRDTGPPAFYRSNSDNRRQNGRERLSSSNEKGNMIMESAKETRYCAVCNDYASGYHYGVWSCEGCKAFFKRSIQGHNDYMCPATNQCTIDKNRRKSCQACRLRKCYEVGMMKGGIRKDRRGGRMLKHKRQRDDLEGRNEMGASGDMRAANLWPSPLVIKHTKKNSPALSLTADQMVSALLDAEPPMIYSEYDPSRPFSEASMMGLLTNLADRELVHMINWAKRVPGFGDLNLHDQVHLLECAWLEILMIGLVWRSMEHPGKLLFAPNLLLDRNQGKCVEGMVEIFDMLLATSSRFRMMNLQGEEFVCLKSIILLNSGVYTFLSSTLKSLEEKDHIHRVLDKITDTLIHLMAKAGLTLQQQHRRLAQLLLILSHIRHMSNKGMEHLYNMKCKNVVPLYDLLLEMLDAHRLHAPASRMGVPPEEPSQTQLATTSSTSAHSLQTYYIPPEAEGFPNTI

CCCCC(c1cccc(O)c1)C(CCCC)c1cccc(O)c1 (stereo unspecified) showed a Change [1] of 0.3%, a Change [2] of 1.5% and a Tumors [3] of 58%. The Tumors [4] was 74%, the Effect [5] was 25.9 and the Effect [6] was 33.9. It also gave a Change [7] of 389%, a Ka [8] of 2.3e+07 M⁻¹ and a No. of tumors [9] of 22. The Change [10] was 534%, the No. of tumors [11] was 30 and the No. of tumors [12] was 37. For the same molecule, the Effect [13] was 30.8, the Change [14] was 260% and the No. of tumors [15] was 8. It also gave a Tumors [16] of 9%, a No. of tumors [17] of 27 and a Tumors [18] of 65%. It also gave an Effect [19] of 16.5, a Change [20] of 3.6% and a Tumors [21] of 55%. It also gave a Tumors [22] of 2%, an inhibition [23] of 45% and an inhibition [24] of 16%. The Tumors [25] was 6%, the No. of tumors [26] was 21 and the Effect [27] was 10.5. The Tumors [28] was 24%, the Tumors [29] was 3% and the Change [30] was 1.7%. It also gave a Tumors [31] of 6%, an Effect [32] of 35.2 and a Tumors [33] of 36%. For the same molecule, the Effect [34] was 10.5, the Effect [35] was 38.1 and the Effect [36] was 11.2. It also gave an Effect [37] of 12.6, a Change [38] of -96% and an inhibition [39] of 3%. It also gave a Tumors [40] of 3%, a Tumors [41] of 23% and a Tumors [42] of 0%. The Tumors [43] was 9%, the inhibition [44] was 1% and the No. of tumors [45] was 45. For the same molecule, the Tumors [46] was 27%.
